Assay results collected from several papers.
Lines come from different studies, so protocols differ.
PIP4K2C: Phosphatidylinositol 5-phosphate 4-kinase type-2 gamma (PIP4K2C, Homo sapiens, UniProt Q8TBX8)
MARK4: MAP/microtubule affinity-regulating kinase 4 (MARK4, Homo sapiens, UniProt Q96L34)
Nos2: Nitric oxide synthase, inducible (Nos2, Mus musculus, UniProt P29477)
RET: Proto-oncogene tyrosine-protein kinase receptor Ret (RET, Homo sapiens, UniProt P07949)
BAZ2A bromodomain: Bromodomain adjacent to zinc finger domain protein 2A, bromodomain (BAZ2A, Homo sapiens, UniProt Q9UIF9)

Cc1cnc(Nc2ccc(OCCN3CCCC3)cc2)nc1Nc1cccc(S(=O)(=O)NC(C)(C)C)c1  ΔTm (Histone-lysine N-methyltransferase ASH1L (ASH1L, Homo sapiens, UniProt Q9NR48); thermal stability; DSF; 10 µM): 0.24 °C
Nc1ncnc2occ(-c3ccc(NC(=O)Nc4cc(C(F)(F)F)ccc4F)cc3)c12  remaining signal (PIP4K2C; cell-free assay; 20 µM): 24%
O=C(NCCCNc1nc(Nc2cccc(NC(=O)N3CCCC3)c2)ncc1I)c1cccs1  remaining activity (MARK4; enzyme activity; inhibitor; radiometric; 1 µM): 2%
O=c1occcc1O  inhibition (Nos2; enzyme activity; inhibitor; 1 mM): > 40%
O=C(COc1ccc(Cl)cc1C(=O)Nc1ccccc1)Nc1cc(Cl)ccc1-n1cncn1  remaining activity (RET; enzyme activity; inhibitor; radiometric; 10 µM): 111%
CC(C)[C@@H]1NC(=O)[C@@H]2CCCN2C(=O)[C@H](Cc2ccccc2)NC(=O)CSC[C@@H](C(=O)N[C@@H](Cc2ccc(O)cc2)C(N)=O)NC(=O)[C@H](Cc2c[nH]c3ccccc23)NC(=O)[C@H](CCCCN)NC(=O)[C@H](Cc2ccccc2)N(C)C(=O)[C@H](Cc2ccccc2)NC1=O  ΔTm (Stimulator of interferon genes protein (STING1, Homo sapiens, UniProt Q86WV6, H232R); thermal stability; DSF; 200 µM): 5.83 °C
Cc1ccc(C(=O)Nc2ccc(CN3CCN(C)CC3)c(C(F)(F)F)c2)cc1C#Cc1cnc2cccnn12  remaining signal (PIP4K2C; cell-free assay; 23.5 nM): 99%
O=C(O)c1ncccc1O  inhibition (Nos2; enzyme activity; inhibitor; 1 mM): > 40%
NS(=O)(=O)c1ccc(Nc2nc(-c3ccc(F)cc3)c3ccccc3n2)cc1  remaining binding (BAZ2A bromodomain; binding; competition with immobilised ligand; 1 µM): 71%
CN(C)C1CCN(CC#Cc2nn(C3CCCC3)c3nc(NCc4ccccc4)ncc23)C1 (centres unmarked)  inhibition (Tyrosine-protein kinase Lck (LCK, Homo sapiens, UniProt P06239); enzyme activity; inhibitor; FRET; 10 µM): 78%
COc1cc2ncnc(Nc3ccc(Oc4ccccc4)cc3C)c2cc1OC  inhibition (Tyrosine-protein kinase JAK2, JH1 (JAK2, Homo sapiens, UniProt O60674); enzyme activity; inhibitor; 1 µM): -6%
Cc1nn(CC(F)(F)F)cc1Nc1ncc(Br)c(NCc2ccc(S(N)(=O)=O)cc2)n1  remaining activity (MARK4; enzyme activity; inhibitor; radiometric; 1 µM): 79%
O=C(Nc1ccc(NC(=O)c2ccoc2)cc1C(F)(F)F)Nc1ccc(NC(=O)c2ccoc2)cc1C(F)(F)F  remaining activity (RET; enzyme activity; inhibitor; radiometric; 10 µM): 101%
Cn1cncc1C1=CN(c2ncnc3[nH]cnc23)CCS1  inhibition (Serine/threonine-protein kinase LATS2 (LATS2, Homo sapiens, UniProt Q9NRM7); enzyme activity; inhibitor; radiometric; 2 µM): 92.9%
O=C(CCCCCCCCc1ccc(O)c(O)c1)c1c(O)cccc1O  inhibition (Bifunctional epoxide hydrolase 2 (EPHX2, Homo sapiens, UniProt P34913); enzyme activity; inhibitor; fluorescence; 100 µM): 90.9%
CCn1cc(C(=O)Nc2cccc(O)c2)c(=O)c2cc(F)c(N3CCN(C(C)=O)CC3)cc21  remaining activity (RET; enzyme activity; inhibitor; radiometric; 0.1 µM): 90.9%
Cc1cc2c(cc1N1C(=O)c3cccc4c(Cl)ccc(c34)C1=O)n(C)c(=O)n2C  ΔTm (BAZ2A bromodomain; thermal stability; DSF; 10 µM): 0 °C
CCOC(=O)N1CCN(c2nc(Nc3ccc(C)cc3)c3nn[nH]c3n2)CC1  remaining activity (RET; enzyme activity; inhibitor; radiometric; 10 µM): 154%
Cc1nn(C)c2ncc(C(=O)NC(=O)Nc3ccc(F)c(C(F)(F)F)c3)cc12  inhibition (C5a anaphylatoxin chemotactic receptor 1 (C5AR1, Homo sapiens, UniProt P21730); ligand displacement; radioligand; 10 µM): < 10%
CCCOc1ccc(OC)c(F)c1C(=O)c1ccc(C(=O)N[C@@H]2CNC[C@H]2NC(=O)c2ccc3[nH]ncc3c2)cc1  remaining activity (RET; enzyme activity; inhibitor; 0.75 µM): 41%
CC(=O)c1cccc(NC(=O)Cc2csc(NC(=O)Nc3cccc(Cl)c3)n2)c1  remaining activity (RET; enzyme activity; inhibitor; radiometric; 0.1 µM): 116%
CCN(c1cc(C#CCN2CCOCC2)cc(C(=O)NCc2c(C)cc(C)[nH]c2=O)c1C)[C@H]1CC[C@H](N(C)CCOC)CC1  inhibition (Histone-lysine N-methyltransferase EZH1 (EZH1, Homo sapiens, UniProt Q92800); enzyme activity; inhibitor; 1 µM): 98%
N#Cc1ccc(/C=C/CN(CC[C@H](N)C(=O)O)C[C@H]2O[C@@H](n3cnc4c(N)ncnc43)[C@H](O)[C@@H]2O)cc1  activity vs control (Phenylethanolamine N-methyltransferase (PNMT, Homo sapiens, UniProt P11086); enzyme activity; inhibitor; 10 µM): 67%
COCC(=O)Nc1cc(C(=O)N(C)CCc2c(C)n[nH]c2C)c2c(c1)ncn2Cc1ccc(F)cc1  remaining activity (RET; enzyme activity; inhibitor; radiometric; 10 µM): 117%
Oc1ccc(-c2nc(-c3ccncc3)c(-c3ccc(F)cc3)[nH]2)cc1  ΔTm (BAZ2A bromodomain; thermal stability; DSF; 10 µM): 0.16 °C
COc1ccc(OC)c(NC(=O)Nc2cc(OC)c3nc(NC(=O)c4ccccc4)sc3c2)c1  remaining activity (RET; enzyme activity; inhibitor; radiometric; 10 µM): 94.4%
C=C(F)[C@](N)(CCCCN)C(=O)O  KI (inactivation) (Lysine decarboxylase (Hafnia alvei, UniProt P05033); enzyme activity; inhibitor; absorbance): 620 µM
Cc1ccc(Nc2nc(N3CCN(C(=O)c4ccco4)CC3)nc3[nH]ncc23)cc1  remaining activity (RET; enzyme activity; inhibitor; radiometric; 10 µM): 99.9%
C[S+]([O-])c1ccc(-c2nc(-c3ccncc3)c(-c3ccc(F)cc3)[nH]2)cc1 (centres unmarked)  ΔTm (BAZ2A bromodomain; thermal stability; DSF; 10 µM): -0.19 °C
